Screening results as filed in PubChem BioAssay.
An excerpt weighted towards active compounds, which were near 4.2% of everything screened.
OX1R antag-1: antagonists of human orexin 1 receptor (OX1R) | Orexin/Hypocretin receptor type 1 (Homo sapiens), O43613 | OX1R-expressing cells, FRET antagonist read-out | AID 485270, 2010 | actives 1.8% (n = 330,000) | inhibition, % at 6.6 µM; in the data active means inhibition mostly above about 38%, no sharp cut-off; inactive means mostly below about 40%;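 further: 0% = agonist challenge alone and 100% = reference antagonist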
Target sequence (O43613 whole entry, looked up): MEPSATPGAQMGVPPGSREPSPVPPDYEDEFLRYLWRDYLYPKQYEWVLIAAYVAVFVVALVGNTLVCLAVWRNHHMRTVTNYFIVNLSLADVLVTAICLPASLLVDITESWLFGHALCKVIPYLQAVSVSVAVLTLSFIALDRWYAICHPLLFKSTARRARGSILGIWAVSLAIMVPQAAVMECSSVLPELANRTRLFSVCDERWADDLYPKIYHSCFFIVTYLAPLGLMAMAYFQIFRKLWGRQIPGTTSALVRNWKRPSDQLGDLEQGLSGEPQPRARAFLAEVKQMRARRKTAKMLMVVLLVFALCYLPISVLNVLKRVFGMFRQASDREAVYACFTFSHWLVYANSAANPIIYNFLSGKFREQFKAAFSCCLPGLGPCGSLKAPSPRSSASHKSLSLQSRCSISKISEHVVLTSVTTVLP
GalR3 antag: GalR3 antagonists in HEK293 cells, primary screen, cell-based, fluorescence readout | HEK293 GalR3-CNG cAMP membrane potential fluorescence; galR3 body fused to GalR1 C-terminus | inhibition, % at 3 µM | actives 0.44% (n = 360,000) | AID 651719, 2012;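 active means inhibition above the screen-wide average plus 3 SD, cut at about 13% in these data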;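 further: forskolin and galanin both at EC90 stimulate the cells; cAMP rise reported by CNG channel membrane potential dye signal; 0% = forskolin plus galanin with DMSO and 100% = forskolin alone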
CHO parental Ca: ATP-evoked calcium signal inhibitors, parental CHO, primary screen, counter-screen for OX1R antagonist project, cell-based, fluorescence, Fluo-8 calcium dye; parental CHO-K1, ATP-induced calcium, Fluo-8 fluorescence; inhibition, % at 5.6 µM; actives 0.63% (n = 330,000); AID 463079, 2010;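 active means inhibition above that plate's mean sample inhibition plus 3 SD, cut at about 26% in these data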;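 further: 0% = ATP-challenged DMSO wells and 100% = DMSO wells without ATP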
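Material – parental CHO cells · Reagent – ATP stimulus · Compound – single nominal dose of 5.6 µM per compound · Detection – Fluo-8 fluorescence · Read-out basis – percent inhibition of calcium signal · Controls – ATP-challenged DMSO wells low, unchallenged DMSO wells high · Repeats – no replicates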
OX1R antag-2: OX1R (HCRTR1) antagonists, primary screen, fluorescence, CHO/OX1R cells, Fluo-8 calcium, orexin A; Orexin/Hypocretin receptor type 1 (Homo sapiens), O43613; Fluo-8 calcium fluorescence; inhibition, % at 5 µM; actives 0.43% (n = 330,000);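 active means inhibition above its plate's threshold, mean inhibition of all tested compounds on the plate plus 3 SD, cut at about 37% in these data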;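 further: 0% = orexin A challenge wells and 100% = SB-334867-A antagonist wells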
TAAR1 ag: human TAAR1 agonists, primary screen, Fluo-8 calcium fluorescence, CHO RD-HGA16 cells. vehicle wells 0%, saturating PEA agonist 100%. activation, % at 3 µM. actives 0.99% (n = 360,000). AID 624467, 2012;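 active means activation above the mean activation of all test compounds in the run plus 3 SD, cut at about 38% in these data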
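Test system: RD-HGA16 (CHO) cells co-expressing Gα16 and hTAAR1 | Doses: Single dose, 3 µM | Schedule: 17-24 h seeding, 75 min 37 °C dye, 30 min RT | Evaluation: % activation from peak over basal fluorescence ratio, DMSO-to-PEA scaled | Technique: Kinetic Fluo-8 calcium fluorescence | Benchmarks: Low control DMSO, high control PEA (EC100)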
TAAR1 antagonist: human TAAR1 antagonists, primary screen, Fluo-8 calcium fluorescence, CHO RD-HGA16 cells. AID 624466, 2012. inhibition, % at 3 µM. antagonist. actives 1.5% (n = 360,000);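 active means inhibition above a per-plate cutoff, the mean inhibition of test compounds on that plate plus 3 SD, cut at about 49% in these data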;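 further: 0% = DMSO plus EC80 beta-PEA response and 100% = DMSO alone without agonist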
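Material: CHO RD-HGA16 cells bearing hTAAR1; compound dosing: one-point dosing, 3 µM nominal final; schedule: dye loading 75 min at 37 °C, then 30 min room temperature; measured by: calcium fluorescence with Fluo-8; control set: vehicle and agonist controls; replication: n of 1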
OX1R HTRF confirm: OX1R (HCRTR1) antagonists, confirmation, cell-based, HTRF; shares compounds with OX1R antag-1; OX1R-expressing cells, HTRF antagonist assay; inhibition, % at 6.6 µM; actives 49% (n = 1,800); in the data active means inhibition above about 55%;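 further: CHO cells expressing OX1R stimulated with orexin A at about EC80; 0% = agonist challenge alone and 100% = reference antagonist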
CHO-K1 HTRF: signal inhibition in parental CHO-K1 cells, counter-screen for OX1R antagonist project, cell-based, HTRF; shares compounds with OX1R antag-1; HTRF counterscreen; inhibition, % at 6.6 µM; actives 48% (n = 1,800); AID 493232, 2011; in the data active means inhibition above about 17%;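 further: 0% = agonist challenge with vehicle and 100% = vehicle alone without agonist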
* hit, by the source's call; . = not tested or not shown.

SMILES	OX1R antag-1	GalR3 antag	CHO parental Ca	OX1R antag-2	TAAR1 ag	TAAR1 antagonist	OX1R HTRF confirm	CHO-K1 HTRF
COc1cc2c(=O)[nH]c3cc([N+](=O)[O-])ccc3c2cc1[N+](=O)[O-]	.	2	.	.	0	-20	.	.
O=[N+]([O-])c1ccc(-[n+]2ccc3ccccc3c2)c([N+](=O)[O-])c1	78*	-6	-3	-5	16	-3	47	60*
O=[N+]([O-])c1ccc(/C=N/n2cn[nH]c2=S)cc1	109*	1	-2	-11	0	-10	60*	74*
Cc1ccc2oc(=O)c3cc(C(=O)NCCCN4CCc5ccccc5C4)sc3c2c1	24	6	-30	-31	2	-6	.	.
CSc1nc2n(n1)C(c1cccs1)C1=C(CCCC1=O)N2 (configuration not stated)	106*	-2	-12	-11	2	-13	16	3
Cc1c(N)cc(S(=O)(=O)O)cc1NC(=O)c1cccc([N+](=O)[O-])c1	.	0	.	.	7	-17	.	.
CCCn1cnc2cc(NC(=O)c3ccco3)ccc21	94*	-3	-9	-17	2	-10	23	-3
COc1ccc(-c2cc(C(F)F)n3ncc(C(=O)n4ccnc4C)c3n2)cc1	108*	1	-17	-14	-4	-21	43	29*
CC(=O)Nc1c([N+](=O)[O-])cc2[nH]c(=O)[nH]c2c1[N+](=O)[O-]	185*	-1	-3	-12	1	0	50	71*
CCn1c(C)c(C(=O)O)c2cc(OC)c3ccccc3c21	99*	-13	-12	-29	-2	-1	89*	5
COc1ccc([N+](=O)[O-])cc1N(CC(=O)NC1CCCCC1)S(C)(=O)=O	14	0	-11	-28	3	-9	.	.
CCN1CCN(c2ccc([N+](=O)[O-])cc2S(=O)(=O)N2CCOCC2)CC1	145*	8	-11	-9	4	-25	36	44*
CC(=O)c1cccc(OCc2cc(C(=O)N(C)Cc3cnccn3)no2)c1	1	0	-13	-22	2	-1	.	.
CCCS(=O)(=O)c1nc(S(=O)(=O)c2ccc(C)cc2)c(N2CCOCC2)s1	30	-1	-30	-11	-1	4	.	.
Cc1csc(NC(=O)c2cnc3ccccc3n2)n1	113*	-6	-1	-11	1	3	29	48*
O=c1[nH]c2cc3c(cc2cc1CN(Cc1cccs1)Cc1nnnn1Cc1ccco1)OCCO3	103*	4	-3	0	12	-9	11	4
COc1ccc(NC(=O)/C=C/c2c(Cl)nc3ccccn23)cc1	111*	-5	-28	18	2	15	96*	17*
COc1ccc(CCNC(=O)c2cc3c(=O)n4ccccc4nc3n(CC3CCCO3)c2=N)cc1OC (configuration not stated)	82*	-2	-6	-35	1	4	60*	77*
COc1ccc(C(NC(=O)c2ccc(=O)[nH]c2)C(=O)Nc2ccc(C(C)C)cc2)cc1 (configuration not stated)	16	-6	-6	-25	3	-4	.	.
COc1ccccc1N(CC(=O)NCCSc1ccccc1)S(C)(=O)=O	-4	2	-12	1	1	-3	.	.
CSc1ncccc1C(=O)OCC(=O)N1CCc2ccccc21	8	-6	-13	3	2	0	.	.
Cc1ccc(C(C)C)c(OCC(=O)c2c(O)c3ccccc3oc2=O)c1	82*	0	-8	-14	-6	7	36	2
CCOC(=O)/C(C#N)=C\C=C1C=CN(C)C=C1	100*	-3	6	3	25	21	51	62*
CN1CCN(c2ccc([N+](=O)[O-])cc2NC(=O)c2ccco2)CC1	31	-3	-20	0	3	-27	.	.
COc1ccccc1C(=O)NC1CCSc2ccccc21 (configuration not stated)	80*	-5	-19	-13	4	-35	66*	-8
SMILES	OX1R antag-1	GalR3 antag	CHO parental Ca	OX1R antag-2	TAAR1 ag	TAAR1 antagonist	OX1R HTRF confirm	CHO-K1 HTRF
O=C(NCCN1C(=O)S/C(=C\c2cccnc2)C1=O)c1ccc([N+](=O)[O-])s1	18	-2	-8	0	1	-15	.	.
Cn1ncc2c(Nc3ccc4ccccc4c3)ncnc21	78*	-2	-17	-20	3	-6	78*	2
COCCN1C(=O)/C(=C/c2cc3c(cc2Br)OCO3)NC1=S	11	-3	-6	-5	9	-5	.	.
CCOC(=O)N/N=C\c1ccc([N+](=O)[O-])o1	78*	-1	11	13	0	-18	50	79*
CS(=O)(=O)N1N=C(c2ccccc2)CC1c1ccc2nccnc2c1 (configuration not stated)	22	-11	-19	-16	5	-10	.	.
COc1ccc(CNC(=O)c2cc3ccccc3oc2=O)cc1	8	-4	-20	-22	4	8	.	.
Nc1c([N+](=O)[O-])cnnc1-c1ccccc1	80*	-2	-8	2	1	-13	93*	101*
COCOCCn1cc(CN2CCS(=O)(=O)N(Cc3ccc(-c4ccncc4)cc3)C(CC(C)C)C2=O)nn1 (configuration not stated)	.	-4	.	.	6	18	.	.
COc1ccc(-c2nnc(-c3cc4c(ccc5ccccc54)oc3=O)o2)cc1	62	8	-14	-22	1	7	.	.
CCC(C)N(C(=O)COC(=O)CN=C1NS(=O)(=O)c2ccccc21)C1CCS(=O)(=O)C1 (configuration not stated)	4	-6	-1	-2	8	-6	.	.
Cc1ccc(NC(=S)Nc2ccc3cn[nH]c3c2)cc1	5	2	-2	5	2	-13	.	.
COc1ccccc1NC(=O)CS(=O)(=O)c1cccc2nsnc12	100*	-3	-2	-24	15	-4	36	37*
CCc1ccccc1OCC(=O)OCC(=O)N1CC(=O)Nc2ccccc21	41	-5	-4	5	-1	7	.	.
CN1C(=O)/C(=C2/C=Cc3ccccc3N2CCCS(=O)(=O)O)SC1=S	100*	0	-4	3	16	-13	59*	97*
O=C(O)c1ccc(Nc2cc(Cl)c3nonc3c2[N+](=O)[O-])cc1	96*	-1	-16	-14	4	1	62*	98*
